In PMC12667952 (bioRxiv, 2025):
Changes are numbered by the printed parent chain.

How the values were obtained:
histamine (H1) = experiment: Cerep panel off-target selectivity screen, H1; assay type: binding; conditions: 1 × 10^-5 M
mice = experiment: Side effect scoring; assay type: in vivo, mouse
Procedure, shortened: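 Adverse events, including sedation, recorded at each time point as mice were placed in the testing apparatus after i.p. dosing. Each scored 0–3 (none, mild, moderate, severe), and scores averaged per treatment group.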

CCI mice = experiment: Mechanical allodynia; assay type: in vivo, mouse; conditions: for Peak reduction of response rate to von Frey stimulus: 3 hours
Procedure, shortened: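 CCI mice tested 14 days after surgery. […] A single 0.4 g von Frey filament (about 15% response in naïve mice) applied to the left hind plantar surface until it bent. Response rate recorded after dosing.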

hGlyT2^WT [1] = molecular target: T1, hGlyT2^WT (Homo sapiens, UniProt Q9Y345); experiment: Sodium dependence of inhibition of glycine transport currents; assay type: cell-based; conditions: 300 μM glycine
T1 sequence (Q9Y345 1-797): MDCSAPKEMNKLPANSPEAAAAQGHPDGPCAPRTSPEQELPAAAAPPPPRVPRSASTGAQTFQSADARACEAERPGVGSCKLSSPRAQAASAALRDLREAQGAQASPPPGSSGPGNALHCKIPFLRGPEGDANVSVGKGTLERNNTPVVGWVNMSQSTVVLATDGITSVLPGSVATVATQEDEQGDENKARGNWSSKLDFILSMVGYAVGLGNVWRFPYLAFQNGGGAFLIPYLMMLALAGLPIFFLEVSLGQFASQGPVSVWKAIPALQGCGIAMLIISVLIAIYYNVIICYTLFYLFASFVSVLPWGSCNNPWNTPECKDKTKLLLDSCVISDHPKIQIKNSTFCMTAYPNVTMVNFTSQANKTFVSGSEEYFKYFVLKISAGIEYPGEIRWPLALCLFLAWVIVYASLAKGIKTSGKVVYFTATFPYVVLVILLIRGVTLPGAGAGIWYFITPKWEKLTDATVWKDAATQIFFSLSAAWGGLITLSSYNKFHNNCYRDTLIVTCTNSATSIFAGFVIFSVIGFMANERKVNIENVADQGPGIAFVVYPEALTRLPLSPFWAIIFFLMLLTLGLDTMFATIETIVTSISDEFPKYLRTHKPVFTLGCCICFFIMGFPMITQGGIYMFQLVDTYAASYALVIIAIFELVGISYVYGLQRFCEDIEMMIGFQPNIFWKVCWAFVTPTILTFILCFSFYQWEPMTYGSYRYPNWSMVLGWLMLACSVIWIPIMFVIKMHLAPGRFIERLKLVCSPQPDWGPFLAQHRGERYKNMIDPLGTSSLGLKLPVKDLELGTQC

adenosine receptors = experiment: Cerep panel off-target selectivity screen, adenosine receptors; assay type: binding; conditions: 1 × 10^-5 M
naïve mice = experiment: Accelerating rotarod, motor coordination in naïve mice; assay type: in vivo, mouse
Procedure, shortened: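 Naïve mice trained for 3 days on an accelerating rotarod with large cylinders (3 sessions/day at 30-min intervals, 5 min acclimatisation each day), speed rising from 4 to 20 rpm over 180 s. Test compound given i.p. in 5% Solutol in PBS. Tested at t = 0 and 30, 60, 90, 120 and 180 min post-dose. Performance normalised to % baseline.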

hGlyT2^WT [2] = molecular target: T1, hGlyT2^WT; experiment: Reversibility; assay type: cell-based; conditions: washout, hGlyT2^WT
Procedure, shortened: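 Xenopus oocytes injected with 20 ng hGlyT2 WT cRNA and held 3–6 days at 18 °C. Glycine currents recorded by two-electrode voltage clamp at −60 mV. Test compound applied at a single concentration (10 μM maximum), then washed out. Recovery of 30 µM glycine-evoked currents followed to 30 min, normalised to pre-inhibitor current. n ≥ 5 from at least two frogs.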

hGlyT2^W215F [3] = molecular target: T2, hGlyT2^W215F (Homo sapiens, UniProt Q9Y345, W215F); assay type: cell-based
T2 sequence (Q9Y345 1-797 W215F): T1 sequence (Q9Y345 1-797) with W215F

hGlyT2^W215F [4] = molecular target: T2, hGlyT2^W215F; experiment: Reversibility; assay type: cell-based
hGlyT2^WT [5] = molecular target: T1, hGlyT2^WT; assay type: cell-based; conditions: glycine concentration-dependent currents with co-applied inhibitor

CN(C)C1(CNC(=O)c2ccc3c(c2)CCN3C(=O)c2ccccc2)CCOCC1 [RPI-GLYT2–82, 1-benzoyl-N-((4-(dimethylamino)tetrahydro-2H-pyran-4-yl)methyl)indoline-5-carboxamide]
Activity at histamine H1 (histamine (H1)): inactive
Sedation (mice; 250 mg/kg (maximal dose)): transient sedation
Time to full recovery from sedation (mice; 250 mg/kg i.p.): ≤ 90 min
Peak reduction of response rate to von Frey stimulus (CCI mice; CCI mice, 50 mg/kg i.p.): 30%
Peak reduction of response rate to von Frey stimulus (CCI mice; CCI mice, 100 mg/kg i.p.): 42%
Time of maximum efficacy, mechanical allodynia (CCI mice; CCI mice, 50 and 100 mg/kg i.p.): between 90 minutes and 3 hours post-administration
Efficacy at alleviating mechanical allodynia compared to pregabalin (CCI mice; pregabalin 50 mg/kg): not as efficacious
IC50 (hGlyT2^WT [1]; IC50 at 20 mM Na+, 20 mM Na+, choline chloride substitute): 159 nM
IC50 (hGlyT2^WT [1]; IC50 at 100 mM Na+, 100 mM Na+): 279 nM
Activity at adenosine receptors (adenosine receptors): inactive
Adverse neuromotor effects or muscle weakness (rotarod, grip strength, sedation) (naïve mice; 50 mg/kg analgesic dose): not associated with adverse neuromotor effects or muscle weakness
Rotarod performance (naïve mice; 250 mg/kg): transient reduction in rotarod performance
Initial reduction in baseline rotarod performance (naïve mice; 250 mg/kg i.p., restored over the 90-minute time course): 61%
Reversibility of inhibition (recovery of glycine-induced currents) (hGlyT2^WT [2]): recovered to pre-inhibition levels within five minutes
IC50 (hGlyT2^W215F [3]): > 10000 nM
Washout of inhibitor from hGlyT2^W215F (hGlyT2^W215F [4]): almost immediate
Mechanism of inhibition (hGlyT2^WT [5]): non-competitive inhibitor
